{"source": "ChEMBL document CHEMBL1152189", "about": "“Beta-C-glycosiduronic acids and beta-C-glycosyl compounds: new PTP1B inhibitors” (Bioorg Med Chem Lett, 2008)", "key": {"[1]": {"biological_target": "T1, Tyrosine-protein phosphatase non-receptor type 1 (Homo sapiens) (UniProt P18031)", "T1 sequence (whole entry)": "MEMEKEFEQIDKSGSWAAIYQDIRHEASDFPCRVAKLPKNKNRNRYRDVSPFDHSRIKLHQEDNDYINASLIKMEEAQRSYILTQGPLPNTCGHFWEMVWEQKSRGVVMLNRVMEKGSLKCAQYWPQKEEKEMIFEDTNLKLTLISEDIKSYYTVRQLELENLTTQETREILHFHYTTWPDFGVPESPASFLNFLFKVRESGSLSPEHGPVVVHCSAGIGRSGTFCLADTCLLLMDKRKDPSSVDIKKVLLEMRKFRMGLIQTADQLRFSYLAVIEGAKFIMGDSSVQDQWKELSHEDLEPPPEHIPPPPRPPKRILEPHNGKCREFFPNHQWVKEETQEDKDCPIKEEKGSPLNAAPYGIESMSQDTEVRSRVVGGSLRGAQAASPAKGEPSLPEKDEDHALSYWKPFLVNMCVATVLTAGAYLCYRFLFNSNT", "experiment": "Inhibition of recombinant PTP1B at 20 ug/mL", "method_in_brief": "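pNPP hydrolysis by recombinant enzyme in 50 mM MOPS pH 6.5 with 2 mM pNPP. Read continuously at 405 nm for 2 min at 30 °C, and initial rate taken from early linear region. Inhibitor tested at 20 μg/mL. Mean of three experiments.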"}, "[2]": {"biological_target": "T2, Tyrosine-protein phosphatase non-receptor type 1 (Homo sapiens, UniProt P18031)", "T2 sequence (P18031 whole entry)": "T1 sequence (whole entry)", "experiment": "Inhibition of recombinant PTP1B", "method_in_brief": "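Recombinant enzyme, 30 nM, with 2 mM pNPP in 50 mM MOPS pH 6.5. Hydrolysis followed continuously at 405 nm for 2 min at 30 °C, and initial rate taken from early linear region. Inhibitor diluted around estimated IC50. IC50 from nonlinear fit of % inhibition vs [I] with Hill equation. Mean of three experiments, SD given.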"}}, "note": "pIC50: −log10 of the molar value."}
{"smiles": "CC(=O)O[C@H]1[C@@H](OC(C)=O)[C@@H](C(=O)O)O[C@@H](C2=CC(=O)C=CC2=O)[C@@H]1OC(C)=O", "values": [{"measurement": "inhibition", "setting": "[1]", "result": 70.3, "unit": "%"}, {"measurement": "pIC50", "setting": "[2]", "result": 4.56}]}
{"smiles": "COc1ccc(OC)c([C@@H]2O[C@H](CNC(=O)c3ccccc3)[C@@H](O)[C@H](OC(=O)c3ccccc3)[C@H]2OC(=O)c2ccccc2)c1", "values": [{"measurement": "inhibition", "setting": "[1]", "result": 94.9, "unit": "%"}, {"measurement": "pIC50", "setting": "[2]", "result": 5.38}]}
{"smiles": "CC(=O)O[C@@H]1[C@@H](OC(C)=O)[C@H](C2=CC(=O)C=CC2=O)O[C@H](CNC(=O)c2ccccc2)[C@H]1OC(C)=O", "values": [{"measurement": "inhibition", "setting": "[1]", "result": 26.6, "unit": "%"}]}
{"smiles": "CC(=O)O[C@@H]1[C@@H](OC(C)=O)[C@H](C2=CC(=O)C=CC2=O)O[C@H](C(=O)O)[C@H]1OC(C)=O", "values": [{"measurement": "inhibition", "setting": "[1]", "result": 84.7, "unit": "%"}, {"measurement": "pIC50", "setting": "[2]", "result": 4.69}]}
{"smiles": "COc1cc([C@@H]2O[C@H](CN=[N+]=[N-])[C@@H](OC(=O)c3ccccc3)[C@H](OC(=O)c3ccccc3)[C@H]2OC(=O)c2ccccc2)c(OC)c2ccccc12", "values": [{"measurement": "inhibition", "setting": "[1]", "result": 96.5, "unit": "%"}, {"measurement": "pIC50", "setting": "[2]", "result": 5.63}]}
{"smiles": "COc1cc([C@@H]2O[C@H](CNC(=O)c3ccccc3C(=O)O)[C@@H](OC(=O)c3ccccc3)[C@H](OC(=O)c3ccccc3)[C@H]2OC(=O)c2ccccc2)c(OC)c2ccccc12", "values": [{"measurement": "inhibition", "setting": "[1]", "result": 92.1, "unit": "%"}, {"measurement": "pIC50", "setting": "[2]", "result": 6.11}]}
{"smiles": "COc1ccc(OC)c([C@@H]2O[C@H](CNC(=O)c3ccccc3)[C@@H](OC(C)=O)[C@H](OC(C)=O)[C@H]2OC(C)=O)c1", "values": [{"measurement": "inhibition", "setting": "[1]", "result": 12.1, "unit": "%"}]}
{"smiles": "CC(=O)O[C@@H]1[C@@H](OC(C)=O)[C@H](C2=CC(=O)c3ccccc3C2=O)O[C@H](C(=O)O)[C@H]1OC(C)=O", "values": [{"measurement": "inhibition", "setting": "[1]", "result": 83.1, "unit": "%"}, {"measurement": "pIC50", "setting": "[2]", "result": 4.80}]}
{"smiles": "O=C1C=CC(=O)C([C@@H]2O[C@H](CNC(=O)c3ccccc3)[C@@H](O)[C@H](OC(=O)c3ccccc3)[C@H]2OC(=O)c2ccccc2)=C1", "values": [{"measurement": "inhibition", "setting": "[1]", "result": 94.1, "unit": "%"}, {"measurement": "pIC50", "setting": "[2]", "result": 5.28}]}
{"smiles": "COc1ccc(OC)c([C@@H]2O[C@H](COC(C)=O)[C@H](NC(=O)c3ccccc3C(=O)O)[C@H](OC(C)=O)[C@H]2OC(C)=O)c1", "values": [{"measurement": "inhibition", "setting": "[1]", "result": 49.5, "unit": "%"}]}
{"smiles": "CC(=O)O[C@H]1[C@@H](OC(C)=O)[C@@H](C(=O)O)O[C@@H](C2=CC(=O)c3ccccc3C2=O)[C@@H]1OC(C)=O", "values": [{"measurement": "inhibition", "setting": "[1]", "result": 88.2, "unit": "%"}, {"measurement": "pIC50", "setting": "[2]", "result": 4.78}]}
{"smiles": "COc1ccc(OC)c([C@@H]2O[C@H](CNC(=O)c3ccccc3)[C@@H](OC(C)=O)[C@H](OC(=O)c3ccccc3)[C@H]2OC(=O)c2ccccc2)c1", "values": [{"measurement": "inhibition", "setting": "[1]", "result": 83.4, "unit": "%"}, {"measurement": "pIC50", "setting": "[2]", "result": 5.34}]}
{"smiles": "COc1ccc(OC)c([C@@H]2O[C@H](CNC(=O)c3ccccc3C(=O)O)[C@@H](OC(=O)c3ccccc3)[C@H](OC(=O)c3ccccc3)[C@H]2OC(=O)c2ccccc2)c1", "values": [{"measurement": "inhibition", "setting": "[1]", "result": 99.7, "unit": "%"}, {"measurement": "pIC50", "setting": "[2]", "result": 5.61}]}
{"smiles": "O=C(O[C@H]1[C@@H](OC(=O)c2ccccc2)[C@@H](C(=O)O)O[C@@H](C2=CC(=O)c3ccccc3C2=O)[C@@H]1OC(=O)c1ccccc1)c1ccccc1", "values": [{"measurement": "inhibition", "setting": "[1]", "result": 99.5, "unit": "%"}, {"measurement": "pIC50", "setting": "[2]", "result": 5.95}]}
